# Results collected from several papers.
# Each line is one published result; the experiments were not run side by side.
# Target: BMP-2-inducible protein kinase (BMP2K, Homo sapiens, UniProt Q9NSY1)
Compound,assay,setting,remaining binding [%]
Cc1cc(NC(=O)c2cccc(S(F)(F)(F)(F)F)c2)cc(-n2ccn3nc(-c4cccnc4)cc23)c1,"cell-free assay, competition with immobilised ligand",1 µM,65.9
c1cncc(-c2cccc(Nc3nccc(NC4CCCCC4)n3)c2)c1,"binding, competition with immobilised ligand",10 µM,21
C[C@@H](c1ccc(-n2cnc3c(N)ncnc32)cc1)N1CCc2nn(C)c(Cc3ccccc3)c2C1=O,"binding, competition with immobilised ligand",0.1 µM,84
Cc1cc(C)c(-n2ccn3nc(-c4cccnc4)cc23)cc1NC(=O)c1cc(C#N)cc(S(F)(F)(F)(F)F)c1,"cell-free assay, competition with immobilised ligand",0.1 µM,94.7
O=C(Nc1c[nH]nc1C(=O)NC1CCNCC1)c1cc(F)cc(F)c1,"binding, competition with immobilised ligand",1 µM,53
O=C(NCCCN1CCOCC1)c1ccc(Nc2ncc(Cl)c(-c3ccc(Cl)s3)n2)cc1,"binding, competition with immobilised ligand",1 µM,0.1
CCC(=O)N[C@@H]1CC[C@H](C(=O)N(C)c2ccc(-c3nc4ccccc4o3)cc2)C1,"cell-free assay, competition with immobilised ligand",1 µM,100
CN(C)c1nccc(-c2cnc3ncccn23)n1,binding,1 µM,100
Cc1c(C(=O)O)cc(-c2ccc(C3CCNCC3)cc2)c2ccc(-c3ccc(C(F)(F)F)cc3)cc12,"binding, competition with immobilised ligand",1 µM,83
O=C(NCCCN1CCOCC1)c1ccc(Nc2nccc(-c3cc4ccccc4s3)n2)cc1,"binding, competition with immobilised ligand",1 µM,0.7
FC(F)(F)Oc1cccc(-c2cnc3ccc(-c4ccncc4)nn23)c1,"binding, competition with immobilised ligand",5 µM,8.3
N[C@@H]1CCN(c2nccc(-c3cnn4ncccc34)n2)C1,binding,1 µM,100
O=C1NC(c2ccccn2)Sc2ccccc21 (stereo not shown),"cell-free assay, competition with immobilised ligand",1 µM,88
CC1CCCN1c1nccc(-c2cnn3ncccc23)n1 (stereo not shown),binding,1 µM,95
COc1cnc(Nc2cccc(S(N)(=O)=O)c2)nc1N1CCN(c2ccccc2)CC1,"binding, competition with immobilised ligand",1 µM,57
CN(C)c1ncc(F)c(-c2cnn3ncccc23)n1,binding,1 µM,100
Cc1cnc(Nc2ccc(C(=O)N3CCC(N4CCCC4)CC3)cc2)nc1-c1cc2ccccc2s1,"binding, competition with immobilised ligand",1 µM,0.2
FC(F)(F)c1ccc2c(c1)nc(-c1cccnc1)n2C1CC1,"cell-free assay, competition with immobilised ligand",1 µM,100
c1cnn2ncc(-c3ccnc(N4CCC45COC5)n3)c2c1,binding,1 µM,61
C=CC(=O)N1CCC(C(=O)NCC(=O)N2CCN(c3nc(-c4cnc(N)nc4C(F)F)nc(N4CCOCC4)n3)CC2)CC1,"binding, competition with immobilised ligand",1 µM,94
C[C@H]1CCN(c2nccc(-c3cnn4ncccc34)n2)C1,binding,1 µM,83
COc1ncc2cc3ccccc3nc2c1C#N,"cell-free assay, competition with immobilised ligand",5 µM,100
